Source: ChEMBL document CHEMBL2311288, “Discovery of liver-targeted inhibitors of stearoyl-CoA desaturase (SCD1)” (Bioorg Med Chem Lett, 2013)

Experiments:
Mus musculus [1] = assay: Toxicity in mouse assessed as abnormalities in skin at 30 mg/kg; assay type: organism-based; parameters: dose 30 mg/kg; details: in vivo
Mus musculus [2] = assay: Toxicity in CD-1 mouse assessed as absolute liver weight at 300 mg/kg, po; assay type: organism-based; parameters: dose 300 mg/kg, route oral; details: in vivo
[3] = Ratio of drug level in liver to plasma of rat at 10 mg/kg measured after 6 hrs; assay type: ADME, organism-based; parameters: dose 10 mg/kg
How it was run: (§1)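 Rats were given a single 10 mg/kg dose. Plasma exposure (AUC, Cmax) was determined, and drug concentrations in plasma, brain and liver were measured at 6 h post-dose. The liver/plasma ratio was taken from the 6 h levels.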

Mus musculus [4] = assay: Toxicity in CD-1 mouse assessed as decrease in relative peri-renal fat weight at 100 to 300 mg/kg, po relative to control; assay type: organism-based; parameters: dose 100-300 mg/kg, route oral; details: in vivo
[5] = AUC (0 to 24 hrs) in CD-1 mouse at 100 mg/kg, po; assay type: ADME, organism-based; parameters: time < 24 hr, dose 100 mg/kg, route oral; details: plasma
How it was run: (§2)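 Male CD-1 mice received single daily oral gavage doses of 30, 100 or 300 mg/kg for 2 weeks. Plasma drug levels were determined on Day 13, and exposure was expressed as AUC(0–24 h).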

[6] = Plasma concentration in AKR/J mouse at 30 mg/kg measured after 4 hrs; assay type: ADME, organism-based; parameters: dose 30 mg/kg
How it was run: (§3)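 Male AKR/J mice, 7 weeks old (n = 10/group) and fed a 10% kcal low-fat diet, were given oral doses of 1, 3, 10 or 30 mg/kg. Plasma was collected 4 h after dosing, and drug concentration in that plasma was measured.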

Mus musculus [7] = assay: Toxicity in mouse assessed as abnormalities in eyes at 30 mg/kg; assay type: organism-based; parameters: dose 30 mg/kg; details: in vivo
[8] = Cmax in rat at 10 mg/kg; assay type: ADME, organism-based; parameters: dose 10 mg/kg; details: in vivo; how it was run: as §1
Mus musculus [9] = assay: Toxicity in CD-1 mouse assessed as relative liver weight at 300 mg/kg, po; assay type: organism-based; parameters: dose 300 mg/kg, route oral; details: in vivo
Mus musculus [10] = assay: Toxicity in CD-1 mouse assessed as eyelid atrophy of sebaceous gland up to 300 mg/kg, po; assay type: organism-based; parameters: dose 300 mg/kg, route oral; details: in vivo
[11] = Plasma concentration in AKR/J mouse at 3 mg/kg measured after 4 hrs; assay type: ADME, organism-based; parameters: dose 3 mg/kg; how it was run: as §3
Mus musculus [12] = assay: Toxicity in CD-1 mouse assessed as atrophy of the harderian and meibomian glands up to 300 mg/kg, po; assay type: organism-based; parameters: dose 300 mg/kg, route oral; details: in vivo
Mus musculus [13] = assay: Toxicity in CD-1 mouse assessed as decrease in absolute peri-renal fat weight at 100 to 300 mg/kg, po relative to control; assay type: organism-based; parameters: dose 100-300 mg/kg, route oral; details: in vivo
Mus musculus [14] = assay: Toxicity in CD-1 mouse assessed as effect on food consumption up to 300 mg/kg, po; assay type: organism-based; parameters: dose 300 mg/kg, route oral; details: in vivo
[15] = AUC (0 to 24 hrs) in CD-1 mouse at 30 mg/kg, po; assay type: ADME, organism-based; parameters: time < 24 hr, dose 30 mg/kg, route oral; details: plasma; how it was run: as §2
[16] = Plasma concentration in rat at 10 mg/kg measured after 6 hrs; assay type: ADME, organism-based; parameters: dose 10 mg/kg; how it was run: as §1
Mus musculus [17] = assay: Toxicity in CD-1 mouse assessed as meibomian gland (atrophy, squamous metaplasia) up to 300 mg/kg, po; assay type: organism-based; parameters: dose 300 mg/kg, route oral; details: in vivo
Mus musculus [18] = assay: Toxicity in CD-1 mouse assessed as absolute liver weight at 100 mg/kg, po; assay type: organism-based; parameters: dose 100 mg/kg, route oral; details: in vivo
Mus musculus [19] = assay: Toxicity in CD-1 mouse assessed as tubular atrophy of the testes up to 300 mg/kg, po; assay type: organism-based, Testis; parameters: dose 300 mg/kg, route oral; details: in vivo
[20] = AUC (0 to 24 hrs) in CD-1 mouse at 300 mg/kg, po; assay type: ADME, organism-based; parameters: time < 24 hr, dose 300 mg/kg, route oral; details: plasma; how it was run: as §2
Acyl-CoA desaturase 1 = target: T1, Acyl-CoA desaturase 1 (Rattus norvegicus, UniProt P07308); assay: Inhibition of rat SCD1 by rat microsomal assay
T1 sequence (P07308 whole entry): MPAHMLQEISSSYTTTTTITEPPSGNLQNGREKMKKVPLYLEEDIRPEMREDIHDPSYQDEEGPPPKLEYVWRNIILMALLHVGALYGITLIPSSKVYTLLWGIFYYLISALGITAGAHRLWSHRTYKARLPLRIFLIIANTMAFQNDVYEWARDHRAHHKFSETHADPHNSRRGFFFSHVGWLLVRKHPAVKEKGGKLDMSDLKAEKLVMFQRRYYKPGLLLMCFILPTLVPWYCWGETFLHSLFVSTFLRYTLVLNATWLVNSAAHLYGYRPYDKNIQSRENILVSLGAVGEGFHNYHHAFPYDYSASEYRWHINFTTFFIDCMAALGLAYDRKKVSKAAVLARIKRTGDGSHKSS
How it was run: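 Microsomal desaturase activity was measured in 100 mM Tris HCl pH 7.3 with 2 mM NADH and [9,10-3H]stearoyl-CoA for 15 min at room temperature. The reaction was stopped on ice with trichloroacetic acid, then passed through activated charcoal, and tritium in the filtrate was counted. Compounds were tested in 2% DMSO final. Percent inhibition = (total−sample)/(total−blank)×100, with the blank set by 10⁻⁴ M of a standard inhibitor.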

Mus musculus [21] = assay: Toxicity in CD-1 mouse assessed as effect on body weight up to 300 mg/kg, po; assay type: organism-based; parameters: dose 300 mg/kg, route oral; details: in vivo
Mus musculus [22] = assay: Toxicity in CD-1 mouse assessed as eyes (corneal degeneration, inflammation) up to 300 mg/kg, po; assay type: organism-based, Cornea; parameters: dose 300 mg/kg, route oral; details: in vivo
Mus musculus [23] = assay: Toxicity in CD-1 mouse assessed as relative liver weight at 100 mg/kg, po; assay type: organism-based; parameters: dose 100 mg/kg, route oral; details: in vivo
Mus musculus [24] = assay: Toxicity in CD-1 mouse assessed as skin atrophy of sebaceous gland up to 300 mg/kg, po; assay type: organism-based; parameters: dose 300 mg/kg, route oral; details: in vivo
[25] = Plasma concentration in AKR/J mouse at 10 mg/kg measured after 4 hrs; assay type: ADME, organism-based; parameters: dose 10 mg/kg; how it was run: as §3
Rattus norvegicus = assay: AUC in rat at 10 mg/kg; assay type: ADME, organism-based, Plasma; parameters: dose 10 mg/kg; details: in vivo; how it was run: as §1
[26] = Plasma concentration in AKR/J mouse at 1 mg/kg measured after 4 hrs; assay type: ADME, organism-based; parameters: dose 1 mg/kg; how it was run: as §3
Mus musculus [27] = assay: Toxicity in CD-1 mouse assessed as inhibition of fatty acid metabolism measured as lesions in eyes and skin at 30 to 300 mg/kg, po for 2 weeks; assay type: organism-based; parameters: dose 30-300 mg/kg, route oral; details: in vivo, 336 h
Mus musculus [28] = assay: Toxicity in CD-1 mouse assessed as minimal Leydig cell hyperplasia of the testes at 300 mg/kg, po; assay type: organism-based, Testis; parameters: dose 300 mg/kg, route oral; details: in vivo
[29] = Drug level in liver in rat at 10 mg/kg measured after 6 hrs; assay type: ADME, organism-based; parameters: dose 10 mg/kg; details: read-out: Drug uptake; how it was run: as §1
Mus musculus [30] = assay: Toxicity in CD-1 mouse assessed as peri-orbital swelling up to 300 mg/kg, po; assay type: organism-based; parameters: dose 300 mg/kg, route oral; details: in vivo
Mus musculus [31] = assay: Toxicity in CD-1 mouse assessed as ocular opacity up to 300 mg/kg, po; assay type: organism-based, Eye; parameters: dose 300 mg/kg, route oral; details: in vivo
Mus musculus [32] = assay: Toxicity in CD-1 mouse assessed as article related testes up to 300 mg/kg, po; assay type: organism-based, Testis; parameters: dose 300 mg/kg, route oral; details: in vivo
Mus musculus [33] = assay: Toxicity in CD-1 mouse assessed as alopecia up to 300 mg/kg, po; assay type: organism-based; parameters: dose 300 mg/kg, route oral; details: in vivo
Mus musculus [34] = assay: Toxicity in CD-1 mouse assessed as lacrimation up to 300 mg/kg, po; assay type: organism-based; parameters: dose 300 mg/kg, route oral; details: in vivo
Mus musculus [35] = assay: Toxicity in CD-1 mouse assessed as swelling of the lips up to 300 mg/kg, po; assay type: organism-based; parameters: dose 300 mg/kg, route oral; details: in vivo

SMILES	Activity (Mus musculus [1])	Kp at 6 h [3]	concentration at 4 h [6] [ng/mL]	Activity (Mus musculus [7])	Cmax [8] [ng/g]	Activity (Mus musculus [10])	Activity (Mus musculus [12])	concentration at 6 h [16] [ng/g]	Activity (Mus musculus [17])	AUC(0-t) at 24 h [20] [µM·h]	IC50 (Acyl-CoA desaturase 1) [nM]	Activity (Mus musculus [22])	Activity (Mus musculus [24])	AUC (Rattus norvegicus) [ng·h/g]	concentration at 6 h [29] [ng/g]	also measured
O=C(O)c1cnc(N2CCC3(CC2)CCN(Cc2cccc(C(F)(F)F)c2)c2ccccc2O3)s1	Non-toxic	56	1740	Non-toxic	495	Toxic	Toxic	345	Toxic	1520	8	Toxic	Toxic	2308	19200	Activity (Mus musculus [2]): 29%; Activity (Mus musculus [4]): Toxic; AUC(0-t) at 24 h [5]: 565 µM·h; Activity (Mus musculus [9]): 33%; concentration at 4 h [11]: 45 ng/mL; Activity (Mus musculus [13]): Toxic; Activity (Mus musculus [14]): Non-toxic; AUC(0-t) at 24 h [15]: 114 µM·h; Activity (Mus musculus [18]): 19%; Activity (Mus musculus [19]): Toxic; Activity (Mus musculus [21]): Non-toxic; Activity (Mus musculus [23]): 20%; concentration at 4 h [25]: 135 ng/mL; concentration at 4 h [26]: 0.64 ng/mL; Activity (Mus musculus [27]): Toxic; Activity (Mus musculus [28]): Toxic
CNC(=O)c1cccc(NC(=O)N2CCC(Oc3ccccc3Cl)CC2)c1	Non-toxic	8	1780	Non-toxic	599	Toxic	Toxic	66	Toxic	216	< 4	Toxic	Toxic	1435	529	Activity (Mus musculus [30]): Toxic; Activity (Mus musculus [31]): Toxic; Activity (Mus musculus [32]): Non-toxic; Activity (Mus musculus [33]): Toxic; Activity (Mus musculus [34]): Toxic; Activity (Mus musculus [35]): Toxic
